This is an account of results in ChEMBL document CHEMBL1133684, “Novel cannabinol probes for CB1 and CB2 cannabinoid receptors” (J Med Chem, 2000).

A word on the Ki: it is the equilibrium dissociation constant of an inhibitor or competing ligand from its target.

The target of experiment [1] is T1, Cannabinoid receptor 1 (Homo sapiens, UniProt P21554). As to the kind of experiment: Binding affinity was determined for Cannabinoid receptor 1.
Experiment [2] deals with T2, Cannabinoid receptor 2 (Homo sapiens, UniProt P34972). As to the kind of experiment: Binding affinity was determined for Cannabinoid receptor 2. Summed up: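 Radioligand displacement on P2 membrane preparations, filtration method. Test compounds kept as 1 mg/mL stocks in absolute ethanol at -20 °C.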
T2 sequence (P34972 whole entry): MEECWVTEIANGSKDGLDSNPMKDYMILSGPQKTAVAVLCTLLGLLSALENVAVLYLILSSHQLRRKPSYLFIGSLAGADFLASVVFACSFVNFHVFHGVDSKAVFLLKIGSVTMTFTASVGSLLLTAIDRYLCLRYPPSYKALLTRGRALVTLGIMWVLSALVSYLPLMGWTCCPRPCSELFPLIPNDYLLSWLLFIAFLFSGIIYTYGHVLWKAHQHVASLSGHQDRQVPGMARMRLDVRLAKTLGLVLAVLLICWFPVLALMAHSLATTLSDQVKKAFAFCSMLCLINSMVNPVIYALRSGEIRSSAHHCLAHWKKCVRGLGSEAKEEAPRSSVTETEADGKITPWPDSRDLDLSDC
In experiment [3] the target is Cannabinoid receptor (Homo sapiens) (UniProt P34972+P21554). Nature of the experiment: Ratio of Ki of CB1 receptor to that of CB2 receptor. The class given is protein assay.
Sequence of Cannabinoid receptor (Homo sapiens) (P21554 whole entry, looked up): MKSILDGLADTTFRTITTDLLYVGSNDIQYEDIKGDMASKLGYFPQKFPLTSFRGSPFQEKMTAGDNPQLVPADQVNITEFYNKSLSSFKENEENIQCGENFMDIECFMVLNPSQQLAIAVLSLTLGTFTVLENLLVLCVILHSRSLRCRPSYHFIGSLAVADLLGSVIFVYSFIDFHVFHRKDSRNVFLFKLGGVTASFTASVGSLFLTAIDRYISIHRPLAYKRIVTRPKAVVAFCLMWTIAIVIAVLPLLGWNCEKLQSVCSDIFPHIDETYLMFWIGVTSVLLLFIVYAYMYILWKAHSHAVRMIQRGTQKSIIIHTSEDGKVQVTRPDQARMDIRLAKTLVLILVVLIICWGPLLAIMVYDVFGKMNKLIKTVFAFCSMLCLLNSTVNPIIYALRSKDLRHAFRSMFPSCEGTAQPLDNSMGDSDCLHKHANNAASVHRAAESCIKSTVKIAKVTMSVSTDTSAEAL
Sequence of Cannabinoid receptor (Homo sapiens) (P34972 whole entry, looked up): as the sequence (P34972 whole entry) above
Experiment [4] addresses T1, Cannabinoid receptor 1. Nature of the experiment: Compound was tested for inhibition of Adenylyl cyclase in cannabinoid receptor 1 (CB1).
The target of experiment [5] is T2, Cannabinoid receptor 2. Nature of the experiment: Binding affinity was determined for cannabinoid receptor 2. An outline of the steps: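 Radioligand displacement on P2 membrane preparations, filtration method. Test compounds kept as 1 mg/mL stocks in absolute ethanol at -20 °C. Displacement curves came from incubating the drugs with 1 nM [³H][…].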

Where only a bound is given, the exact number is not on record here.

T1 sequence (P21554 whole entry): as the sequence (P21554 whole entry, looked up) above

Turning to `CCCCCCC(C)(C)c1cc(OC)c2c(c1)OC(C)(C)c1ccc(C(=O)OC(C)C)cc1-2`, the inhibitory constant (Ki) at Cannabinoid receptor 1 [1] and at Cannabinoid receptor 2 [2] was greater than 10000 nM each time.

Consider `CCCC(C)(C)c1ccc(-c2cc(C)ccc2C(C)C)c(O)c1`, for which affinity at Cannabinoid receptor 1 [1] was put at a Ki of 875 nM. Moreover, the Ratio in experiment [3] stood at 7.7.

Regarding `CCCCCCC(C)(C)c1cc(OC)c2c(c1)OC(C)(C)c1ccc(C(=O)OC)cc1-2`, the Ki was greater than 10000 nM on Cannabinoid receptor 1 [1] and 529 nM at Cannabinoid receptor 2 [2]. In addition, the Ratio in experiment [3] is greater than 18.9.

In the case of `CCCCCCC(C)(C)c1ccc(-c2cc(C)ccc2C(C)C)c(O)c1`, on Cannabinoid receptor 1 [1], the Ki amounted to 33 nM. In experiment [3], the Ratio turned out to be 10.

In the case of `CCCCCCC(C)(C)c1ccc2c(c1)OC(C)(C)c1ccc(C(=O)OC)cc1-2`, the figures for the Ki on Cannabinoid receptor 1 [1] and on Cannabinoid receptor 2 [2] were 558 nM and 276 nM, respectively. Also, in experiment [3], the Ratio turned out to be 2.

On to `CCCCCCC(C)(C)c1cc(OC)c2c(c1)OC(C)(C)c1ccc(C(=O)OCc3ccccc3)cc1-2`, for which the inhibitory constant (Ki) at Cannabinoid receptor 1 [1] and at Cannabinoid receptor 2 [2] was greater than 10000 nM in each case.

Take `CCCCCCC(C)(C)c1cc(O)c2c(c1)OC(C)(C)c1ccc(C)cc1-2`: the Ki was 1 nM on Cannabinoid receptor 1 [1], 2 nM at Cannabinoid receptor 1 [4] and 2.24 nM on Cannabinoid receptor 2 [5]. Further, the Ratio in experiment [3] stood at 0.4.

With `CCCCCCC(C)(C)c1cc(OC)c2c(c1)OC(C)(C)c1ccc(C(=O)OCCC)cc1-2`, the Ki at Cannabinoid receptor 1 [1] came to 1730 nM; at Cannabinoid receptor 2 [2], 214 nM. Moreover, in experiment [3], the Ratio stood at 8.1.

With `CCCCCCC(C)(C)c1cc(OC)c2c(c1)OC(C)(C)c1ccc(C)cc1-2`, the inhibition constant (Ki) is 681 nM on Cannabinoid receptor 1 [1] and 286 nM on Cannabinoid receptor 2 [2]. Further, the Ratio in experiment [3] is 2.4.

In the case of `CCCCCCC(C)(C)c1cc(O)c2c(c1)OC(C)(C)c1ccc(C(=O)OC)cc1-2`, the inhibition constant (Ki) at Cannabinoid receptor 1 [1] stood at 14 nM; at Cannabinoid receptor 2 [2], 3.8 nM. In addition, the Ratio in experiment [3] is 3.7.

Take `CCCC(C)(C)c1ccc2c(c1)OC(C)(C)c1ccc(C(=O)OC)cc1-2`: the Ki is greater than 10000 nM at Cannabinoid receptor 1 [1] and 611 nM at Cannabinoid receptor 2 [2]. In addition, the Ratio in experiment [3] was greater than 16.4.

In the case of `CCCC(C)(C)c1ccc2c(c1)OC(C)(C)c1ccc(CO)cc1-2`, the Ratio in experiment [3] is 3. The molecule further yielded a Ki on Cannabinoid receptor 2 [2] of 67 nM.

Take `CCCCCCC(C)(C)c1cc(OC)c2c(c1)OC(C)(C)c1ccc(C(=O)OCc3ccc4ccccc4c3)cc1-2`: the Ki at Cannabinoid receptor 1 [1] and at Cannabinoid receptor 2 [2] was greater than 10000 nM each time.

Turning to `CCCCCCC(C)(C)c1ccc2c(c1)OC(C)(C)c1ccc(CO)cc1-2`, the values for the Ki on Cannabinoid receptor 1 [1] and at Cannabinoid receptor 2 [2] were 2 nM and 1 nM, respectively. Moreover, in experiment [3], the Ratio stood at 2.

`CCCCCCC(C)(C)c1cc(O)c2c(c1)OC(C)(C)c1ccc(CO)cc1-2` yielded an inhibitory constant (Ki) at Cannabinoid receptor 1 [1] of 0.1 nM. Besides, the Ratio in experiment [3] came to 0.5.

As for `CCCCCCOC(=O)c1ccc2c(c1)-c1c(OC)cc(C(C)(C)CCCCCC)cc1OC2(C)C`, the Ki at Cannabinoid receptor 1 [1] and on Cannabinoid receptor 2 [2] was greater than 10000 nM each time.

As to `CCCCCCC(C)(C)c1ccc2c(c1)OC(C)(C)c1ccc(C)cc1-2`, the Ki on Cannabinoid receptor 1 [1] was found to be 434 nM; at Cannabinoid receptor 2 [2], 167 nM. Besides, in experiment [3], the Ratio amounted to 2.6.

For `CCCC(C)(C)c1cc(O)c2c(c1)OC(C)(C)c1ccc(C)cc1-2`, the inhibition constant Ki worked out at 42 nM at Cannabinoid receptor 1 [1] and 6 nM on Cannabinoid receptor 2 [2]. The Ratio in experiment [3] amounted to 7.
